Experimental data pooled from the literature.
Compare with care: the assays were run in different laboratories.
speB: speB (Escherichia coli, UniProt P60651)
ASIC1: Acid-sensing ion channel 1 (ASIC1, Homo sapiens, UniProt P78348)

Structure (SMILES) | target | observed | action | technique | pH | quantity | value
CN(C)C(=N)N=C(N)N | speB | enzyme activity | inhibitor | absorbance | pH 8.5 | Ki | 1250 µM
O=S(=O)(O)c1ccc2c(N=Nc3c(O)ccc4ccccc34)cccc2c1 | Bcl-2-related protein A1 (Mus musculus, UniProt Q07440, C113S/P104K) | ligand displacement |  | FP |  | Ki | 1.62 µM
CC[C@H](C)[C@H](NC(=O)[C@@H]1CCCN1C(=O)[C@H](C)NC(=O)[C@@H]1CSSC[C@@H]2NC(=O)[C@H](CC(=O)O)NC(=O)[C@H](CCCNC(=N)N)NC(=O)[C@H](CCC(=O)O)NC(=O)[C@H](CCCNC(=N)N)NC(=O)CNC(=O)[C@H](CC(=O)O)NC(=O)[C@@H]3CSSC[C@H](NC(=O)[C@H](CCC(=O)O)NC(=O)[C@H](CC(C)C)NC(=O)CNC(=O)[C@H](C)NC(=O)[C@H](CSSC[C@H](NC(=O)[C@H](Cc4ccccc4)NC(=O)[C@@H](N)CO)C(=O)N[C@@H](CC(C)C)C(=O)N[C@@H](C(C)C)C(=O)N[C@@H](CCCCN)C(=O)N[C@@H](Cc4c[nH]c5ccccc45)C(=O)N[C@@H](CCCCN)C(=O)N[C@@H](CCC(N)=O)C(=O)N3)NC2=O)C(=O)N[C@@H](Cc2c[nH]c3ccccc23)C(=O)N[C@@H](CCCCN)C(=O)N[C@@H](CCCNC(=N)N)C(=O)N[C@@H](CCCNC(=N)N)C(=O)NCC(=O)N[C@@H](CC(N)=O)C(=O)N[C@@H](CCCCN)C(=O)N[C@@H](CO)C(=O)N[C@@H](CO)C(=O)N[C@@H](C(C)C)C(=O)N1)C(=O)N[C@H](C(=O)O)[C@@H](C)O | ASIC1 | binding |  | SPR | pH 7.5 | Kd | 27.7 pM
CC(C)=CCN=C(N)N | speB | enzyme activity | inhibitor | absorbance | pH 8.5 | Ki | 8.59 µM
CNC(=O)c1ccc(-c2cnn3ccc(C(=O)N(C)c4ccc(Cl)c(C(=O)OC)c4)cc23)cc1 | Casein kinase I isoform delta (CSNK1D, Homo sapiens, UniProt P48730) | enzyme activity | inhibitor |  |  | IC50 | > 30 µM
COc1ccc2[nH]c(C)c(CC[N+](C)(C)C)c2c1 | 5-hydroxytryptamine receptor 2C (HTR2C, Homo sapiens, UniProt P28335) | calcium signal | agonist |  |  | EC50 | > 5 µM
CNC(=O)c1ccc(-c2cnn3ccc(C(=O)N(C)c4ccc(Cl)c(C(=O)O)c4)cc23)cc1 | 5-hydroxytryptamine receptor 2B (HTR2B, Homo sapiens, UniProt P41595) | cell-free assay |  |  |  | IC50 | > 30 µM
CC[C@H](C)[C@@H]1NC(=O)[C@@H](NC(=O)[C@H](CCC(=O)O)NC(=O)[C@H](CC(N)=O)NC(=O)[C@@H](N)CO)CSSC[C@@H]2NC(=O)[C@@H]3CSSC[C@@H](C(=O)N[C@H](C(=O)N4CCC[C@H]4C(=O)N[C@H](C(=O)N4CCC[C@H]4C(=O)NCC(=O)O)[C@@H](C)CC)C(C)C)NC(=O)[C@H](C(C)C)NC(=O)[C@H](CCC(=O)O)NC(=O)[C@H](Cc4ccccc4)NC(=O)[C@H](CO)NC(=O)[C@H](Cc4c[nH]cn4)NC(=O)[C@H](CCCNC(=N)N)NC(=O)[C@H](CCCNC(=N)N)NC(=O)[C@H](CCCCN)NC(=O)[C@H](Cc4ccc(O)cc4)NC(=O)[C@H](CSSC[C@H](NC(=O)[C@H](CO)NC(=O)[C@H](CC(C)C)NC(=O)[C@H](Cc4c[nH]c5ccccc45)NC(=O)[C@H](CCCCN)NC(=O)[C@H](CCCNC(=N)N)NC1=O)C(=O)N[C@@H](C(C)C)C(=O)N[C@@H](CC(=O)O)C(=O)N[C@@H](CCCNC(=N)N)C(=O)N[C@@H](CCCCN)C(=O)N[C@@H](CC(N)=O)C(=O)N[C@@H](CC(=O)O)C(=O)N3)NC(=O)[C@H](CCC(=O)O)NC(=O)[C@H](CC(C)C)NC(=O)CNC(=O)[C@H](CCC(=O)O)NC2=O | ASIC1 | binding |  | SPR |  | Kd | 1400 pM
